Bioassay records from PubChem BioAssay.
UPR XBP1 act: activators of adaptive arm of unfolded protein response (XBP1); CHO-XBP1 luciferase reporter, IRE1-XBP1 UPR activation, luminescence; percent of tunicamycin response, DMSO as zero; activation, % at 20 µM; 330,000 compounds, 0.33% hits; AID 463104;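 active means versus positive control, 20 µM dose yields 30% or more activation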
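Material: CHO cell line with stable XBP1 luciferase reporter; schedule: 16-18 h cell attachment at 37 °C, then 6 h compound exposure; signal: glow luminescence from Steady-Glo reagent; medium: serum-containing F12 medium, 10% FBS; benchmarks: tunicamycin 10 µg/mL and vehicle-only wells; read-out: percent activation relative to tunicamycin reference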
Mdm2-MdmX inh: inhibitors of human Mdm2/MdmX interaction. O15151+Q00987. SaOS-2 split-luciferase Mdm2/MdmX complementation, luminescence. inhibition, % at 8 µM. 330,000 compounds, 3% hits. AID 485346;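 active means inhibition of at least 50% at 8 µM in the primary screen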
Beta cell apopt: blocks beta cell apoptosis | INS-1E cytokine-induced death, ATP luminescence, 48 h; percent of positive-control rescue, neutral wells zero | protection from apoptosis, % (concentration not given with the values) | 300,000 compounds, 0.8% hits | AID 435005;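 active means Every replicate reaches about 75%, or at least half do and their mean reaches it too, limit read from the data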;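 further: higher means more ATP so stronger rescue from cytokine killing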
CHOP UPR activ: apoptotic UPR (CHOP) activation. CHO-CHOP luciferase reporter, luminescence; percent of tunicamycin response over DMSO baseline. activation, % at 10 µM. 330,000 compounds, 0.34% hits. AID 449763;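 active means at 10 µM dose, activation of 40% or more, normalized to positive control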
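Assay system: CHO-CHOP cells, stable luciferase reporter of PERK-eIF2a-CHOP signalling / Buffer or medium: F12 plus 10% serum / Compound dosing: one dose, 10 µM in 0.5% DMSO / Times: 6 h compound treatment, 37 °C / Technique: luciferase luminescence / Read-out: % reporter activation, DMSO baseline versus tunicamycin full activation / Benchmarks: tunicamycin and DMSO controls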
T cruzi repl: T. cruzi replication inhibition. T. cruzi beta-gal in NIH3T3, luminescence, 90 h. inhibition, % (test concentration not listed). 300,000 compounds, 1.4% hits. AID 1885;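 active means mean inhibition across valid replicates above about 55%, limit read from the data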;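 further: signal also drops with host cell toxicity which is not excluded here; higher percent means less beta-gal luminescence so fewer parasites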
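System – NIH/3T3 host cells with β-galactosidase reporter T. cruzi · Doses – single 50 nL compound addition per well in DMSO · Reagent – 5000 T. cruzi trypomastigotes/well · Medium – Low-serum DMEM with 2% FBS · Timing – ≥90 h infection period, 3 h prior cell attachment · Evaluation – parasite load inhibition, % · Technique – GalScreen luminescence, 60 min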
CSC inhib: blocks cancer stem cells; AID 2717; cancer stem cell-like cells viability, luminescence; 300,000 compounds, 1.1% hits; inhibition, % at 7.5 µM; in the data active means inhibition above about 75%; tested in HMLE shEcad cells
Mdm2-MdmX conf: human Mdm2/MdmX binding inhibition, confirmed; inhibition, % at 8 µM; 10,000 compounds, 55% hits; luminescent assay; shares compounds with Mdm2-MdmX inh; in the data active means inhibition above about 40%
FLuc counter: full-length luciferase inhibition in Mdm2/MdmX counter-screen; shares compounds with Mdm2-MdmX inh; SaOS-2 full-length luciferase counterscreen, luminescence; inhibition, % at 8 µM; 6,200 compounds, 77% hits; AID 504607;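 active means mean inhibition at 8 µM reaching about 37%, which flags the compound as non-specific, limit read from the data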;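 further: p53-null SaOS-2 cells with luciferase driven by a doxycycline-inducible promoter; compound on cells about two nights before reading with doxycycline added after day one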
A number is an active result; - = inactive; . = no result shown; ! = repeats disagree. Compounds with a hit are over-represented: about 5% of the library has one in this group of screens.

SMILES	UPR XBP1 act	Mdm2-MdmX inh	Beta cell apopt	CHOP UPR activ	T cruzi repl	CSC inhib	Mdm2-MdmX conf	others
Cc1ccc(-n2ccnc(SCC(=O)NC3CCCCC3)c2=O)cc1F	-	-	-	-	-	-	.
Cc1nc(N2CCN(S(=O)(=O)c3cccc4nonc34)CC2)c2c3c(sc2n1)CCCC3	-	-	.	-	-	.	.
Nc1cc[n+](CC(=O)Nc2ccccc2)cc1	-	-	-	-	-	-	.
O=C(CN1CCCc2ccccc21)N/N=C/c1ccccc1O	-	77	99	-	-	-	63	FLuc counter=-
CC1c2cc3c(cc2CCN1C(=O)c1cccc(Cl)c1)OCCCO3 (stereo not drawn)	-	57	-	-	-	-	44	FLuc counter=62
CC(=O)c1ccc2c(c1)Nc1ccccc1S2	-	-	-	-	-	-	.
Cc1ccc(C)c(N2CCN(C(=O)CCCn3ncn4c(cc5occc54)c3=O)CC2)c1	-	-	-	-	-	-	.
O=C(Oc1c(-c2ccccc2)oc2ccccc2c1=O)c1ccccc1	-	85	-	-	-	-	61	FLuc counter=-
COc1cc2sc(NC(=O)c3ccco3)nc2cc1Cl	-	63.6	-	-	-	-	-
N/C(=N\OC(=O)c1ccc2ccccc2c1)c1ccc(Br)cc1	-	62	-	-	-	-	47	FLuc counter=96
Cc1ccc2cc(CNC(C)C)c(=O)[nH]c2c1	-	-	-	-	-	-	.
COc1cc(-c2cc(C(=O)Nc3ccc(S(=O)(=O)NCc4ccco4)cc3)c3ccccc3n2)cc(OC)c1OC	-	63	-	-	56	-	77	FLuc counter=50
CCN(C(=O)COC(=O)CCc1ccc(OC)cc1)c1c(N)n(Cc2ccccc2)c(=O)[nH]c1=O	-	-	.	-	.	.	.
Cc1cc(OCC(=O)Nn2cnnc2)ccc1Br	-	-	-	-	-	-	.
O=C(Cc1ccccc1)NNc1c2ccccc2nc2ccccc12	-	-	-	-	-	-	.
O=C(Nc1ccc(N2CCN(C(=O)c3ccccc3F)CC2)cc1)c1cncc(Br)c1	-	62.6	-	-	-	-	61.6	FLuc counter=-
Cc1c([N+](=O)[O-])c2ccc(O)cc2n1-c1ccccc1	-	66.5	-	-	-	-	65.4	FLuc counter=-
COc1ccc(C(=O)O/N=C(\N)c2ccc(Cl)cc2)cc1	-	100	-	-	-	-	-	FLuc counter=163
CCOc1ccccc1OCCC(=O)N1CCN(S(=O)(=O)c2ccccc2[N+](=O)[O-])CC1	-	62.0	-	-	.	.	-
COc1ccc(/C=C2\CN(Cc3ccccc3)C/C(=C\c3ccc(OC)cc3OC)C2=O)c(OC)c1	-	66.6	-	-	80.8	-	60.5	FLuc counter=63.2
Oc1ccccc1Nc1nc(NCc2ccccc2)c2ccccc2n1	-	83.4	-	-	-	102.7	-
Cc1c(C(=O)C(=O)N2CC=C(c3ccccc3)CC2)c2ccccc2n1C	-	-	-	-	-	-	.
Cc1cccc(Nc2nc(N)c([N+](=O)[O-])c(N3CC(C)OC(C)C3)n2)c1 (stereo not drawn)	-	-	-	-	-	-	.
CN(Cc1ccccc1)C(=O)c1[nH]cnc1C(=O)NCC(=O)OCc1ccccc1	-	-	-	-	-	-	.
O=C(Cc1ccc(-n2cccc2)cc1)NCc1cccs1	-	55	-	-	-	-	47	FLuc counter=67
SMILES	UPR XBP1 act	Mdm2-MdmX inh	Beta cell apopt	CHOP UPR activ	T cruzi repl	CSC inhib	Mdm2-MdmX conf	others
Cc1ccc(C)c(OCCCN2CCc3ccccc3C2)c1	-	-	.	-	-	-	.
COc1ccc(CCNc2nnc(Sc3nnnn3-c3ccccc3)s2)cc1OC	-	79	-	-	-	-	70	FLuc counter=83
O=C(CCN1C(=O)/C(=C/c2ccccc2Cl)SC1=S)NC1CCS(=O)(=O)C1 (stereo not drawn)	-	-	-	-	-	-	.
CSc1ccccc1Nc1ncnc(N)n1	-	-	-	-	-	-	.
CN(C)CCCNc1c2ccccc2nc2ccccc12	-	100	109	-	68	131	100	FLuc counter=52
COc1ccc(S(=O)(=O)Nc2ccccc2C(=O)Nc2nc(-c3ccc(F)cc3)cs2)cc1OC	-	74	-	-	-	-	66	FLuc counter=63
CN1C(=O)NC(c2ccccc2)(C(F)(F)F)S/C1=C(/C#N)c1nnc(N2CCOCC2)n1-c1ccccc1 (stereo not drawn)	-	50.2	-	-	-	-	-
COc1cccc(NC(=O)COC(=O)c2ccccc2SCC(=O)N2CCCC2)c1	-	-	-	-	-	-	.
CCC1(c2ccccc2)NC(=O)N(CC(=O)Nc2cc(S(=O)(=O)N3CCCCCC3)ccc2OC)C1=O (stereo not drawn)	-	51.3	-	-	-	-	42.6	FLuc counter=78.4
CC1CCN(S(=O)(=O)c2ccc3c(c2)N(CC(=O)NCCCN2C(C)CCCC2C)C(=O)CO3)CC1 (stereo not drawn)	-	-	-	-	-	-	.
CC1CCN(C(=O)c2ccc3c(c2NCCO)C(=O)c2ccccc2C3=O)CC1	-	-	-	-	-	-	.
COc1ccc(-c2cccc(-c3cc(=O)oc4cc(OC)c(OC)c(OC)c34)c2)cc1	-	-	.	-	.	.	.
CCOC(=O)C(=O)/C(C#N)=C/Nc1ccccc1	-	-	-	-	-	-	.
Cc1ccc(CSCC(=O)Nc2ccccc2)cc1	-	-	-	-	-	-	.
CCOc1ccc(CN2CCN(Cc3cccn3-c3nccs3)CC2CCO)cc1 (stereo not drawn)	-	-	-	-	-	-	.
CCCCN(C)CC(O)Cn1cc(/C=C/C(=O)c2ccc(OCC)cc2)c2ccccc21 (stereo not drawn)	-	69	-	-	59	99	-
COc1ccc(/C=C/C(=O)OCC(=O)NC(=O)NC(C)(C)C)cc1	-	-	-	-	-	-	.
